Laboratory results as given in ChEMBL document CHEMBL4346672, “Antimicrobial and KPC/AmpC inhibitory activity of functionalized benzosiloxaboroles” (Eur J Med Chem, 2019).
≈ marks a conversion by molar mass, not a printed value.

Tested on: Klebsiella pneumoniae
Experiment: Inhibition of beta lactamase CMY-2 in Klebsiella pneumoniae 78 assessed as potentiation of ceftazidime-induced antibacterial activity by measuring ceftazidime MIC at 16 mg/L incubated for 18 hrs by broth dilution method (reference value: >[…] mg/L)
Settings: not given

SMILES | MIC [µg/mL]
C[Si]1(C)OB(O)c2c(F)c(F)c(F)c(F)c21 | 64
C[Si]1(C)OB(O)c2ccc(B(O)O)cc21 | 64

Tested on: not listed separately
Experiment: Cytotoxicity against human MRC5 cells assessed as cell viability at 4 ug/ml incubated for 72 hrs by MTT assay
Type: cell-based
Settings: read-out: Activity
Outline: (§1)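 MRC-5 pd30 human fibroblasts grown in MEM with 10% FBS, 2 mM L-glutamine, penicillin/streptomycin and 1% non-essential amino acids at 37 °C, 5% CO2. Exponentially growing cells trypsinized and seeded at 8×10^3 cells/well, then dosed 18 h later with 2-fold dilutions (0.5% DMSO final) for 72 h. MTT (1 mg/ml final) added for 1 h at 37 °C, formazan dissolved in DMSO, OD read at 570 nm. Four replicates, expressed as % viable versus control.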

SMILES | viability at 72 h, 4 ug/ml [%]
C[Si]1(C)OB(O)c2ccc(B(O)O)cc21 | 129

Tested on: not listed separately
Experiment: Cytotoxicity against human MRC5 cells assessed as cell viability at 1 ug/ml incubated for 72 hrs by MTT assay
Type: cell-based
Settings: read-out: Activity
Outline: as §1

SMILES | viability at 72 h, 1 ug/ml [%]
C[Si]1(C)OB(O)c2ccc(B(O)O)cc21 | 117

Tested on: Klebsiella pneumoniae
Experiment: Inhibition of beta lactamase KPC-3 in Klebsiella pneumoniae 83 assessed as potentiation of meropenem-induced antibacterial activity by measuring meropenem MIC at 16 mg/L incubated for 18 hrs by broth dilution method (reference value: […] mg/L)
Settings: not given

SMILES | MIC [µg/mL]
C[Si]1(C)OB(O)c2c(F)c(F)c(F)c(F)c21 | 32
C[Si]1(C)OB(O)c2ccc(B(O)O)cc21 | 8

Tested on: Acinetobacter baumannii
Experiment: Inhibition of beta lactamase OXA-24 in Acinetobacter baumannii 181 assessed as potentiation of ceftazidime-induced antibacterial activity by measuring ceftazidime MIC at 16 mg/L incubated for 18 hrs by broth dilution method (reference value: >[…] mg/L)
Settings: not given

SMILES | MIC [µg/mL]
C[Si]1(C)OB(O)c2c(F)c(F)c(F)c(F)c21 | > 64
C[Si]1(C)OB(O)c2ccc(B(O)O)cc21 | > 64

Biological target: Class A carbapenemase KPC-2 (Escherichia coli) (UniProt A8DS27)
Experiment: Inhibition of beta lactamase KPC-2 in Escherichia coli 76 assessed as potentiation of meropenem-induced antibacterial activity by measuring meropenem MIC at 16 mg/L incubated for 18 hrs by broth dilution method (reference value: >[…] mg/L)
Settings: not given

SMILES | MIC [µg/mL]
C[Si]1(C)OB(O)c2c(F)c(F)c(F)c(F)c21 | > 64
C[Si]1(C)OB(O)c2ccc(B(O)O)cc21 | > 64

Tested on: Pseudomonas aeruginosa
Experiment: Inhibition of beta lactamase AmpC in Pseudomonas aeruginosa 700 assessed as potentiation of ceftazidime-induced antibacterial activity by measuring ceftazidime MIC at 16 mg/L incubated for 18 hrs by broth dilution method (reference value: >[…] mg/L)
Settings: not given

SMILES | MIC [µg/mL]
C[Si]1(C)OB(O)c2c(F)c(F)c(F)c(F)c21 | > 64
C[Si]1(C)OB(O)c2ccc(B(O)O)cc21 | 32

Tested on: Escherichia coli
Experiment: Inhibition of beta lactamase KPC-3 in Escherichia coli 82 TR assessed as potentiation of meropenem-induced antibacterial activity by measuring meropenem MIC at 16 mg/L incubated for 18 hrs by broth dilution method (reference value: 2 mg/L)
Settings: not given

SMILES | MIC [µg/mL]
C[Si]1(C)OB(O)c2c(F)c(F)c(F)c(F)c21 | 2
C[Si]1(C)OB(O)c2ccc(B(O)O)cc21 | 0.25

Tested on: Klebsiella pneumoniae ATCC BAA-1705
Experiment: Inhibition of beta lactamase KPC-2 in Klebsiella pneumoniae ATCC BAA 1705 assessed as potentiation of ceftazidime-induced antibacterial activity by measuring ceftazidime MIC at 16 mg/L incubated for 18 hrs by broth dilution method
Settings: not given

SMILES | MIC [µg/mL]
C[Si]1(C)OB(O)c2c(F)c(F)c(F)c(F)c21 | 64
C[Si]1(C)OB(O)c2ccc(B(O)O)cc21 | 64

Tested on: Klebsiella pneumoniae
Experiment: Inhibition of beta lactamase SHV-12 in Klebsiella pneumoniae ATCC 700603 assessed as potentiation of ceftazidime-induced antibacterial activity by measuring ceftazidime MIC at 16 mg/L incubated for 18 hrs by broth dilution method (reference value: […] mg/L)
Settings: not given

SMILES | MIC [µg/mL]
C[Si]1(C)OB(O)c2c(F)c(F)c(F)c(F)c21 | 64
C[Si]1(C)OB(O)c2ccc(B(O)O)cc21 | 64

Tested on: Escherichia coli
Experiment: Inhibition of beta lactamase CMY-2 in Escherichia coli 77 assessed as potentiation of ceftazidime-induced antibacterial activity by measuring ceftazidime MIC at 16 mg/L incubated for 18 hrs by broth dilution method (reference value: […] mg/L)
Settings: not given

SMILES | MIC [µg/mL]
C[Si]1(C)OB(O)c2c(F)c(F)c(F)c(F)c21 | 16
C[Si]1(C)OB(O)c2ccc(B(O)O)cc21 | 8

Tested on: Pseudomonas aeruginosa
Experiment: Inhibition of beta lactamase OXA-15 in Pseudomonas aeruginosa 852 assessed as potentiation of ceftazidime-induced antibacterial activity by measuring ceftazidime MIC at 16 mg/L incubated for 18 hrs by broth dilution method (reference value: >[…] mg/L)
Settings: not given

SMILES | MIC [µg/mL]
C[Si]1(C)OB(O)c2c(F)c(F)c(F)c(F)c21 | > 64
C[Si]1(C)OB(O)c2ccc(B(O)O)cc21 | > 64

Tested on: Klebsiella pneumoniae
Experiment: Inhibition of beta lactamase KPC-3 in Klebsiella pneumoniae 83 assessed as potentiation of ceftazidime-induced antibacterial activity by measuring ceftazidime MIC at 16 mg/L incubated for 18 hrs by broth dilution method (reference value: >[…] mg/L)
Settings: not given

SMILES | MIC [µg/mL]
C[Si]1(C)OB(O)c2c(F)c(F)c(F)c(F)c21 | > 64
C[Si]1(C)OB(O)c2ccc(B(O)O)cc21 | 64

Tested on: not listed separately
Experiment: Cytotoxicity against human MRC5 cells assessed as cell viability at 16 ug/ml incubated for 72 hrs by MTT assay
Type: cell-based
Settings: read-out: Activity
Outline: as §1

SMILES | viability at 72 h, 16 ug/ml [%]
C[Si]1(C)OB(O)c2ccc(B(O)O)cc21 | 120

Tested on: not listed separately
Experiment: Cytotoxicity against human MRC5 cells assessed as cell viability at 0.5 ug/ml incubated for 72 hrs by MTT assay
Type: cell-based
Settings: read-out: Activity
Outline: as §1

SMILES | viability at 72 h, 0.5 ug/ml [%]
C[Si]1(C)OB(O)c2ccc(B(O)O)cc21 | 112

Tested on: Klebsiella pneumoniae
Experiment: Inhibition of beta lactamase KPC-3 in Klebsiella pneumoniae 81 assessed as potentiation of meropenem-induced antibacterial activity by measuring meropenem MIC at 16 mg/L incubated for 18 hrs by broth dilution method (reference value: […] mg/L)
Settings: not given

SMILES | MIC [µg/mL]
C[Si]1(C)OB(O)c2c(F)c(F)c(F)c(F)c21 | 16
C[Si]1(C)OB(O)c2ccc(B(O)O)cc21 | 4

Tested on: Escherichia coli
Experiment: Inhibition of beta lactamase CMY-2 in Escherichia coli 77 assessed as potentiation of ceftazidime-induced antibacterial activity by measuring diameter of zone inhibition at 0.3 mg incubated for 18 hrs in presence of 30 ug ceftazidime by CLSI disc diffusion method (Rvb=13 mm)
Settings: not given
Outline: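 AmpC combination disc test on Mueller-Hinton agar, following EUCAST guidance and Yagi et al. Inhibition zones were compared between a CAZ-30 disc and a ceftazidime disc plus agent or PBA, each at 0.3 mg per disc. Plates were incubated at 35 °C for 18 h. A zone difference of at least 5 mm was counted as inhibition.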

SMILES | inhibition zone (IZ) [mm]
C[Si]1(C)OB(O)c2c(F)c(F)c(F)c(F)c21 | 22
C[Si]1(C)OB(O)c2ccc(B(O)O)cc21 | 22

Tested on: Stenotrophomonas maltophilia
Experiment: Bactericidal activity against Stenotrophomonas maltophilia ATCC 13637 measured after 18 hrs by CLSI broth dilution method
Type: functional
Settings: ATCC 13637, 18 h
Outline: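 Strains stored at -80 °C and subcultured twice on tryptic soy agar before testing. Compounds dissolved in DMSO. […] MBC then determined per CLSI recommendations.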

SMILES | MBC [µg/mL]
C[Si]1(C)OB(O)c2ccc(Cl)cc21 | 200 (≈ 941 µM)
C[Si]1(C)OB(O)c2ccc(Cl)c(Cl)c21 | 400 (≈ 1620 µM)

Tested on: Klebsiella pneumoniae
Experiment: Inhibition of beta lactamase KPC-2 in Klebsiella pneumoniae 75 assessed as potentiation of ceftazidime-induced antibacterial activity by measuring ceftazidime MIC at 16 mg/L incubated for 18 hrs by broth dilution method (reference value: […] mg/L)
Settings: not given

SMILES | MIC [µg/mL]
C[Si]1(C)OB(O)c2c(F)c(F)c(F)c(F)c21 | 64
C[Si]1(C)OB(O)c2ccc(B(O)O)cc21 | 64

Tested on: Acinetobacter baumannii
Experiment: Inhibition of beta lactamase OXA-24 in Acinetobacter baumannii 181 assessed as potentiation of meropenem-induced antibacterial activity by measuring meropenem MIC at 16 mg/L incubated for 18 hrs by broth dilution method (reference value: […] mg/L)
Settings: not given

SMILES | MIC [µg/mL]
C[Si]1(C)OB(O)c2c(F)c(F)c(F)c(F)c21 | > 64
C[Si]1(C)OB(O)c2ccc(B(O)O)cc21 | > 64

Tested on: not listed separately
Experiment: Cytotoxicity against human MRC5 cells assessed as cell viability at 32 ug/ml incubated for 72 hrs by MTT assay
Type: cell-based
Settings: read-out: Activity
Outline: as §1

SMILES | viability at 72 h, 32 ug/ml [%]
C[Si]1(C)OB(O)c2ccc(B(O)O)cc21 | 102

Tested on: not listed separately
Experiment: Cytotoxicity against human MRC5 cells assessed as cell viability at 2 ug/ml incubated for 72 hrs by MTT assay
Type: cell-based
Settings: read-out: Activity
Outline: as §1

SMILES | viability at 72 h, 2 ug/ml [%]
C[Si]1(C)OB(O)c2ccc(B(O)O)cc21 | 124

Tested on: Klebsiella pneumoniae 700603
Experiment: (§2) Inhibition of extended-spectrum beta lactamase in Klebsiella pneumoniae ATCC 700603 assessed as potentiation of cefotaxime-induced antibacterial activity by measuring diameter of zone inhibition at 0.3 mg incubated for 18 hrs in presence of 10 ug cefotaxime by CLSI disc diffusion method (Rvb=19 mm)
Settings: not given
Outline: (§3)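 EUCAST ESBL combination disc test on Mueller-Hinton agar. Zones were compared between a ceftazidime or cefotaxime disc alone and the same disc plus agent at 0.3 mg per disc. Clavulanic acid discs at 0.01 mg per disc served as reference. Plates were incubated at 35 °C for 18 h. A difference of at least 5 mm was counted as inhibition.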

SMILES | inhibition zone (IZ) [mm]
C[Si]1(C)OB(O)c2c(F)c(F)c(F)c(F)c21 | 19
C[Si]1(C)OB(O)c2ccc(B(O)O)cc21 | 19

Tested on: Klebsiella pneumoniae 700603
Experiment: as §2, with “ceftazidime-induced” for “cefotaxime-induced”, “ceftazidime” for “cefotaxime”, “(Rvb=13” for “(Rvb=19”
Settings: not given
Outline: as §3

SMILES | inhibition zone (IZ) [mm]
C[Si]1(C)OB(O)c2c(F)c(F)c(F)c(F)c21 | 13
C[Si]1(C)OB(O)c2ccc(B(O)O)cc21 | 13
